Drawing on ChEMBL document CHEMBL3351523 (Bioorg Med Chem, 2014), this text covers CC50, EC50 and selectivity ratio for twelve molecules.

Structures are written as SMILES.

The nature of series [1]: Cytotoxicity against mock-infected human MT4 cells after 96 hrs by MTT assay. The class given is cell-based. Summed up: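 Exponentially growing MT-4 cells were seeded at 1 × 10^5 cells/mL in RPMI-1640 with 10% FBS and held at 37 °C, 5% CO2 with serial compound dilutions. Viability was read by MTT after 96 h. CC50 from linear regression against untreated controls.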
For series [2], the system named is Human immunodeficiency virus 1. Put plainly: Antiviral activity against HIV1 infected in human MT4 cells assessed as inhibition of virus-induced cytopathogenicity after 4 days by MTT assay. The class given is functional, organism-based. As to conditions: Human immunodeficiency virus 1, MT4, 96 h. Summed up: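 MT-4 cells (1 × 10^4/well in RPMI) were infected acutely with HIV-1 IIIB, 100 CCID50 (m.o.i. 0.01), with serial dilutions from 100 µM, 1:5. After 4 days at 37 °C, protection from virus-induced cytopathogenicity was read by MTT. EC50 came from linear regression against untreated controls.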

Series [3] can be described thus: Cytotoxicity against mock-infected MDBK cells after 48 to 96 hrs by MTT assay. The class given is cell-based, Bos taurus. The following applies: cattle. The method, boiled down: (§1)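 Mock-infected MDBK (6 × 10^5 cells/mL; MEM-E, 10% horse serum, 1 mM pyruvate) or BHK (1 × 10^6 cells/mL; MEM-E, 10% FBS) cells were incubated at 37 °C, 5% CO2 with serial dilutions from 100 µM, 1:5. Viability by MTT after 48–96 h. CC50 from linear regression against untreated controls.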

Series [4] relates to Bovine viral diarrhea virus 1. As to the kind of experiment: Antiviral activity against Bovine viral diarrhea virus infected in MDBK cells assessed as inhibition of virus-induced cytopathogenicity after 3 to 4 days by MTT assay. The class given is functional, organism-based. The following applies: Bovine viral diarrhea virus isolates and strains.
Series [5] can be described thus: Cytotoxicity against mock-infected BHK21 cells after 48 to 96 hrs by MTT assay. It is filed as functional. As to conditions: Mesocricetus auratus, BHK-21. The method, boiled down: as §1
Another series relates to Yellow fever virus. Put plainly: Antiviral activity against Yellow fever virus infected in BHK21 cells assessed as inhibition of virus-induced cytopathogenicity after 3 to 4 days by MTT assay. The class given is functional, organism-based. The following applies: BHK-21.
The next series concerns Reovirus sp. As to the kind of experiment: Antiviral activity against Reovirus type-1 infected in BHK21 cells assessed as inhibition of virus-induced cytopathogenicity after 3 to 4 days by MTT assay. It is filed as functional, organism-based. The following applies: BHK-21.
Series [6] in a line: Cytotoxicity against mock-infected african green monkey Vero 76 cells after 48 to 96 hrs by MTT assay. The class given is cell-based. The following applies: chlorocebus sabaeus, mock-infected Vero 76 cells.
Another series deals with Coxsackievirus B5. As to the kind of experiment: Antiviral activity against Coxsackievirus B5 infected in african green monkey Vero 76 cells assessed as reduction in plaque number after 3 days by plaque reduction assay. The class given is functional, organism-based. As to conditions: Enterovirus B, 72 h.
Another series concerns Poliovirus 1. As to the kind of experiment: Antiviral activity against Poliovirus type 1 Sabin strain infected in african green monkey Vero 76 cells assessed as reduction in plaque number after 2 days by plaque reduction assay. The class given is functional, organism-based. As to conditions: Enterovirus C, 48 h.
Series [7] deals with Respiratory syncytial virus. As to the kind of experiment: Antiviral activity against Respiratory syncytial virus infected in african green monkey Vero 76 cells assessed as reduction in plaque number after 5 days by plaque reduction assay. The class given is functional, organism-based. The following applies: human respiratory syncytial virus, 120 h.
Series [8] relates to Vesicular stomatitis virus. As to the kind of experiment: Antiviral activity against Vesicular stomatitis virus infected in african green monkey Vero 76 cells assessed as reduction in plaque number after 2 days by plaque reduction assay. It is filed as functional, organism-based. The following applies: 48 h.
The test system of a further series is Vaccinia virus. Put plainly: Antiviral activity against Vaccinia Virus infected in african green monkey Vero 76 cells assessed as reduction in plaque number after 3 days by plaque reduction assay. It is filed as functional, organism-based. As to conditions: Orthopoxvirus vaccinia, 72 h.
A further series has as its system Human alphaherpesvirus 1. As to the kind of experiment: Antiviral activity against HSV1 infected in african green monkey Vero 76 cells assessed as reduction in plaque number after 3 days by plaque reduction assay. It is filed as functional, organism-based. The following applies: Human alphaherpesvirus 1, Vero, 72 h.
The nature of series [9]: Selectivity index, ratio of CC50 for african green monkey Vero 76 cells to EC50 for Coxsackievirus B5. It is filed as toxicity, cell-based. As to conditions: read-out: Ratio CC50/EC50. The method, boiled down: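 Mock-infected Vero-76 cells were tested in parallel on the same 24-well plates as the plaque assays (seeding 4 × 10^5 cells/mL, D-MEM with FBS), with serial compound dilutions at 37 °C, 5% CO2. Viability was read after 48–96 h by crystal violet staining. CC50 by linear regression; selectivity index = Vero-76 CC50/EC50 for CVB-5 or RSV.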

`Oc1ccc(-c2nc3cc(C(F)(F)F)ccc3n2C[C@@H]2CCCN3CCCC[C@H]23)cc1` showed a half-maximal cytotoxic concentration (CC50) at 96 h in series [1] of 21 µM. Also, the EC50 in [2] is over 100 µM; in series [4] it was over 100 µM; with Yellow fever virus, over 100 µM; in the series on Reovirus sp. it was 32 µM; in the series on Coxsackievirus B5, 26 µM; with Poliovirus 1 it was over 100 µM. For the same molecule, the EC50 (in series [7]; in [8]; with Vaccinia virus; in the series with Human alphaherpesvirus 1) was over 100 µM in each case. Besides, the CC50 in series [3] amounted to 48 µM; in series [5], 60 µM; in series [6], 78 µM. In addition, the selectivity ratio in series [9] is 3.
In turn, `COc1ccc(-c2nc3cc(C(F)(F)F)ccc3n2C[C@H]2CCCN3CCCC[C@H]23)cc1` came in with a cytotoxic concentration (CC50) at 96 h in series [1] of 42 µM. For the same molecule, the EC50 in series [2] was over 100 µM; in [4], over 100 µM; in the series on Yellow fever virus it was over 100 µM; in the series on Reovirus sp., over 100 µM; in the series on Coxsackievirus B5, 54 µM; with Poliovirus 1 it was over 100 µM. Further, the concentration giving a half-maximal response (EC50) (in series [7]; in series [8]; in the series with Vaccinia virus; in the series on Human alphaherpesvirus 1) was over 100 µM each time. In addition, the cytotoxic concentration (CC50) in [3] was 57 µM; in series [5], 30 µM; in series [6] it was over 100 µM. The selectivity ratio in series [9] is over 1.85.
`CCN(CC)CCCn1c(Cc2ccc(Cl)c(Cl)c2)nc2cc(C(F)(F)F)ccc21`: the midpoint of cytotoxicity in [1], the CC50 at 96 h, lay at 40 µM. For the same molecule, the EC50 is over 100 µM in series [2]; over 100 µM in series [4]; over 100 µM with Yellow fever virus; over 100 µM with Reovirus sp.; 17 µM in the series with Coxsackievirus B5; 63 µM in the series with Poliovirus 1. The EC50 (in series [7]; in series [8]; in the series on Vaccinia virus; with Human alphaherpesvirus 1) was over 100 µM throughout. In addition, the CC50 in [3] was 26 µM; in series [5], over 100 µM; in [6] it was over 100 µM. In addition, the selectivity ratio in [9] is over 5.88.
In the case of `Clc1ccc(Cc2nc3cc(Cl)c(Cl)cc3n2C[C@@H]2CCCN3CCCC[C@H]23)cc1`, the cytotoxic concentration (CC50) at 96 h in [1] came to 17 µM. Also, the EC50 was over 100 µM in series [2]; over 100 µM in series [4]; over 100 µM with Yellow fever virus; over 100 µM in the series on Reovirus sp.; 28 µM in the series on Coxsackievirus B5; over 100 µM with Poliovirus 1. Further, the EC50 (in [7]; in series [8]; in the series with Vaccinia virus; with Human alphaherpesvirus 1) was over 100 µM throughout. Moreover, the cytotoxic concentration (CC50) in [3] was over 100 µM; in [5] it was 30 µM; in [6], over 100 µM. Moreover, the selectivity ratio in [9] is over 3.57.
In the case of `FC(F)(F)c1ccc2c(c1)nc(Cc1ccccc1)n2C[C@@H]1CCCN2CCCC[C@H]12`, the CC50 at 96 h in [1] was over 100 µM. Further, the EC50 in series [2] is over 100 µM; in [4], over 100 µM; with Yellow fever virus, over 100 µM; in the series on Reovirus sp. it was over 100 µM; with Coxsackievirus B5, 10 µM; in the series with Poliovirus 1 it was 60 µM. In addition, the EC50 (in [7]; in series [8]; with Vaccinia virus; in the series on Human alphaherpesvirus 1) was over 100 µM each time. Besides, the CC50 in series [3] was over 100 µM; in series [5] it was 15 µM; in series [6], over 100 µM. In series [9], the selectivity ratio was over 10.
`FC(F)(F)c1ccc2c(c1)nc(Cc1ccccc1)n2C[C@H]1CCCN2CCCC[C@H]12` returned a CC50 at 96 h in [1] of 100 µM. The EC50 was over 100 µM in series [2]; over 100 µM in series [4]; over 100 µM in the series with Yellow fever virus; over 100 µM with Reovirus sp.; 75 µM in the series on Coxsackievirus B5; over 100 µM with Poliovirus 1. Also, the EC50 (in series [7]; in [8]; in the series with Vaccinia virus; in the series on Human alphaherpesvirus 1) was over 100 µM throughout. In addition, the 50% cytotoxic concentration (CC50) in [3] came to 28 µM; in [5] it was 25 µM; in series [6] it was 93 µM. In series [9], the selectivity ratio is 1.24.
`Nc1ccc(Cc2nc3ccccc3[nH]2)cc1`: the CC50 at 96 h in series [1] was over 100 µM. Moreover, the EC50 in series [2] was over 100 µM; in series [4], over 100 µM; with Yellow fever virus, over 100 µM; in the series with Reovirus sp., over 100 µM; in the series with Coxsackievirus B5 it was 17 µM; in the series on Poliovirus 1, 58 µM. The EC50 (in [7]; in [8]; in the series with Vaccinia virus; with Human alphaherpesvirus 1) was over 100 µM each time. The CC50 in series [3], in series [5] and in series [6] was over 100 µM throughout. In addition, the selectivity ratio in [9] is over 5.88.
As for `FC(F)(F)c1ccc2[nH]c(Cc3ccc(Cl)cc3)nc2c1`, in series [1], the CC50 at 96 h was over 100 µM. Also, the EC50 was over 100 µM in series [2]; over 100 µM in series [4]; over 100 µM with Yellow fever virus; over 100 µM in the series on Reovirus sp.; 26 µM in the series with Coxsackievirus B5; over 100 µM in the series with Poliovirus 1. Besides, the EC50 (in [7]; in series [8]; in the series with Vaccinia virus; with Human alphaherpesvirus 1) was over 100 µM throughout. For the same molecule, the values for the CC50 in series [3], in [5] and in series [6] were 16 µM, 20 µM and 70 µM, respectively. Also, in [9], the selectivity ratio stood at 2.69.
As to `COc1ccc(Cc2nc3cc(C(F)(F)F)ccc3[nH]2)cc1`, the midpoint of cytotoxicity in [1], the CC50 at 96 h, lay at 69 µM. Moreover, the 50% effective concentration (EC50) in series [2] is over 100 µM; in [4] it was over 100 µM; with Yellow fever virus, over 100 µM; in the series on Reovirus sp. it was over 100 µM; in the series on Coxsackievirus B5, 20 µM; in the series with Poliovirus 1, over 100 µM. Further, the EC50 (in series [7]; in series [8]; with Vaccinia virus; with Human alphaherpesvirus 1) was over 100 µM each time. In addition, the CC50 was determined as 56 µM in [3], 60 µM in [5] and 92 µM in [6]. In addition, the selectivity ratio in series [9] amounted to 4.6.
`Nc1ccc(Cc2nc3cc(C(F)(F)F)ccc3[nH]2)cc1`: in [1], the CC50 at 96 h is over 100 µM. For the same molecule, the EC50 in series [2] is over 100 µM; in [4] it was over 100 µM; in the series on Yellow fever virus, over 100 µM; in the series on Reovirus sp., over 100 µM; with Coxsackievirus B5, 11 µM; with Poliovirus 1 it was over 100 µM. Also, the EC50 (in [7]; in series [8]; in the series on Vaccinia virus; in the series on Human alphaherpesvirus 1) was over 100 µM in each case. Moreover, the CC50 in series [3], in series [5] and in series [6] was over 100 µM throughout. The selectivity ratio in series [9] is over 9.09.
In the case of `COCCn1c(Cc2ccc(Cl)c(Cl)c2)nc2cc(C(F)(F)F)ccc21`, in [1], the CC50 at 96 h is over 100 µM. Besides, the EC50 in [2] was over 100 µM; in [4], over 100 µM; in the series on Yellow fever virus it was over 100 µM; with Reovirus sp. it was over 100 µM; with Coxsackievirus B5, 12 µM; in the series with Poliovirus 1 it was over 100 µM. Also, the EC50 (in [7]; in series [8]; with Vaccinia virus; in the series on Human alphaherpesvirus 1) was over 100 µM each time. Also, the CC50 in series [3], in series [5] and in [6] was over 100 µM each time. Further, the selectivity ratio in series [9] is over 8.33.
As to `c1ccc2[nH]c(SC[C@@H]3CCCN4CCCC[C@H]34)nc2c1`, the CC50 at 96 h in [1] was over 100 µM. Further, the EC50 in series [2] is over 100 µM; in [4], over 100 µM; in the series with Yellow fever virus, over 100 µM; in the series on Reovirus sp., over 100 µM; with Coxsackievirus B5, 48 µM; in the series with Poliovirus 1 it was over 100 µM. In addition, the EC50 (in [7]; in [8]; in the series with Vaccinia virus; in the series on Human alphaherpesvirus 1) was over 100 µM in each case. The CC50 in series [3], in series [5] and in [6] was over 100 µM each time. Further, in series [9], the selectivity ratio was over 2.08.
